Source: ChEMBL document CHEMBL1165881, “Synthesis and cytotoxicity evaluation of (tetrahydro-beta-carboline)-1,3,5-triazine hybrids as anticancer agents” (Eur J Med Chem, 2010)
Activity calls are given as the source filed them. No cut-off for these calls is given here.

Tests used:
MCF7 [1] = assay: Induction of apoptosis in human MCF7 cells assessed as DNA fragmentation at 0.25 uM after 24 hrs; type: functional, cell-based
Procedure, shortened: (§1)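 Treated 24 h with 0.25–0.74 range. Then 1 × 10^5 cells trypsinized, PBS-washed (4 °C, pH 7.4), lysed 10 min on ice (10 mM Tris-HCl pH 7.4, 10 mM EDTA, 0.5% SDS). RNase A 1 h at 37 °C, then proteinase K 4 h at 50 °C. DNA ethanol/sodium acetate precipitated, run on 1.5% agarose with ethidium bromide, viewed under UV.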

MCF7 [2] = assay: Induction of apoptosis in human MCF7 cells assessed as DNA fragmentation at 0.74 uM after 24 hrs; type: functional, cell-based; procedure, shortened: as §1
MDA-MB-231 [3] = assay: Induction of apoptosis in human MDA-MB-231 cells assessed as DNA fragmentation at 0.25 uM after 24 hrs; type: functional, cell-based; procedure, shortened: as §1
MDA-MB-231 [4] = assay: Induction of apoptosis in human MDA-MB-231 cells assessed as DNA fragmentation at 0.74 uM after 24 hrs; type: functional, cell-based; procedure, shortened: as §1
MCF7 [5] = assay: Induction of apoptosis in human MCF7 cells assessed as appearance of fragmented nuclei at 0.5 uM after 24 hrs by Hoechst staining; type: functional, cell-based
Procedure, shortened: (§2)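 1 × 10^4 cells grown on coverslips, treated 24 h, PBS-washed, fixed in 4% paraformaldehyde 15 min. Stained with Hoechst at 1.0 ug/ml for 15 min at 4 °C, washed, mounted, and examined by fluorescence microscopy; untreated cells as control.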

MCF7 [6] = assay: Induction of apoptosis in human MCF7 cells assessed as appearance of fragmented nuclei at 0.74 uM after 24 hrs by Hoechst staining; type: functional, cell-based; procedure, shortened: as §2
MDA-MB-231 [7] = assay: Induction of apoptosis in human MDA-MB-231 cells assessed as appearance of fragmented nuclei at 0.5 uM after 24 hrs by Hoechst staining; type: functional, cell-based; procedure, shortened: as §2
MDA-MB-231 [8] = assay: Induction of apoptosis in human MDA-MB-231 cells assessed as appearance of fragmented nuclei at 0.74 uM after 24 hrs by Hoechst staining; type: functional, cell-based; procedure, shortened: as §2
MDA-MB-231 [9] = assay: Cell cycle arrest in human MDA-MB-231 cells assessed as accumulation at G1 phase at o.74 uM after 24 hrs using propidium iodide staining by flow cytometry; type: functional
MDA-MB-231 [10] = assay: Cell cycle arrest in human MDA-MB-231 cells assessed as accumulation at S phase at o.74 uM after 24 hrs using propidium iodide staining by flow cytometry; type: functional
MDA-MB-231 [11] = assay: Cell cycle arrest in human MDA-MB-231 cells assessed as accumulation at G2 phase at o.74 uM after 24 hrs using propidium iodide staining by flow cytometry; type: functional
MCF7 [12] = assay: Cytotoxicity against human MCF7 cells after 72 hrs by MTT assay; type: functional, cell-based
Procedure, shortened: (§3)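 Seeded at 5000–10000 cells/well, incubated at 37 °C in CO2 with compounds at a range of concentrations, controls included, in triplicate wells. After 72 h, MTT solution (5 mg/mL) added; absorbance read at 540 nm. % cytotoxicity = 100 × [1 − (X/R1)] versus control absorbance; IC50 by nonlinear regression. Values are means of at least two independent experiments, three determinations each.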

SW-620 = assay: Cytotoxicity against human SW620 cells after 72 hrs by MTT assay; type: functional, cell-based; procedure, shortened: as §3
DU-145 = assay: Cytotoxicity against human DU145 cells after 72 hrs by MTT assay; type: functional, cell-based; procedure, shortened: as §3
KB = assay: Cytotoxicity against human KB cells after 72 hrs by MTT assay; type: functional, cell-based; procedure, shortened: as §3
PA-1 = assay: Cytotoxicity against human PA1 cells after 72 hrs by MTT assay; type: functional, cell-based; procedure, shortened: as §3
K562 = assay: Cytotoxicity against human K562 cells after 72 hrs by MTT assay; type: functional, cell-based; procedure, shortened: as §3
MIA PaCa-2 = assay: Cytotoxicity against human MIAPaCa2 cells after 72 hrs by MTT assay; type: functional, cell-based; procedure, shortened: as §3
A549 = assay: Cytotoxicity against human […] cells after 72 hrs by MTT assay; type: functional, cell-based; procedure, shortened: as §3
[13] = Cytotoxicity against mouse NIH/3T3 cells after 72 hrs by MTT assay; type: cell-based, NIH3T3; procedure, shortened: as §3
MCF7 [14] = assay: Cell cycle arrest in human MCF7 cells assessed as accumulation at G1 phase at 0.5 uM after 24 hrs using propidium iodide staining by flow cytometry; type: functional
MCF7 [15] = assay: Cell cycle arrest in human MCF7 cells assessed as accumulation at S phase at 0.5 uM after 24 hrs using propidium iodide staining by flow cytometry; type: functional
MCF7 [16] = assay: Cell cycle arrest in human MCF7 cells assessed as accumulation at G2 phase at 0.5 uM after 24 hrs using propidium iodide staining by flow cytometry; type: functional
MCF7 [17] = assay: Cell cycle arrest in human MCF7 cells assessed as accumulation at G1 phase at o.74 uM after 24 hrs using propidium iodide staining by flow cytometry; type: functional
MCF7 [18] = assay: Cell cycle arrest in human MCF7 cells assessed as accumulation at S phase at o.74 uM after 24 hrs using propidium iodide staining by flow cytometry; type: functional
MCF7 [19] = assay: Cell cycle arrest in human MCF7 cells assessed as accumulation at G2 phase at o.74 uM after 24 hrs using propidium iodide staining by flow cytometry; type: functional
MDA-MB-231 [20] = assay: Cell cycle arrest in human MDA-MB-231 cells assessed as accumulation at G1 phase at 0.5 uM after 24 hrs using propidium iodide staining by flow cytometry; type: functional
MDA-MB-231 [21] = assay: Cell cycle arrest in human MDA-MB-231 cells assessed as accumulation at S phase at 0.5 uM after 24 hrs using propidium iodide staining by flow cytometry; type: functional
MDA-MB-231 [22] = assay: Cell cycle arrest in human MDA-MB-231 cells assessed as accumulation at G2 phase at 0.5 uM after 24 hrs using propidium iodide staining by flow cytometry; type: functional
[23] = Homo sapiens, K562, 72 h, read-out: IC50
[24] = Homo sapiens, MCF7, 72 h, read-out: IC50
[25] = Homo sapiens, DU-145, 72 h, read-out: IC50
[26] = Homo sapiens, PA-1, 72 h, read-out: IC50
[27] = Mus musculus, NIH3T3, 72 h, read-out: IC50
[28] = Homo sapiens, SW-620, 72 h, read-out: IC50
[29] = Homo sapiens, MIA PaCa-2, 72 h, read-out: IC50
[30] = Homo sapiens, A549, 72 h, read-out: IC50

Structure (SMILES) | IC50 (SW-620; sw-620, read-out: IC50) [µM] | IC50 (KB; kb) [µM] | IC50 (K562; [23]) [µM] | IC50 (MIA PaCa-2; mia paca-2, read-out: IC50) [µM] | IC50 (A549; a549, read-out: IC50) [µM] | IC50 (MCF7 [12]; [24]) [µM] | IC50 (DU-145; [25]) [µM] | IC50 (PA-1; [26]) [µM] | IC50 [13, 27] [µM] | IC50 (SW-620; [28]) [µM] | IC50 (KB; Homo sapiens, KB, 72 h) [µM] | IC50 (A549; [30]) [µM] | IC50 (DU-145; du-145) | IC50 (K562; k562) | IC50 (MIA PaCa-2; mia paca-2) | other results
COC(=O)[C@@H]1Cc2c([nH]c3ccccc23)[C@@H](c2ccc(OC)cc2)N1c1nc(N2CCN(C)CC2)nc(N2CCN(C)CC2)n1 [listing 1 of 2 here] | – | – | – | – | – | – | – | – | – | – | – | – | – | – | – | Activity (MCF7 [1]): Active; Activity (MCF7 [2]): Active; Activity (MDA-MB-231 [3]): Active; Activity (MDA-MB-231 [4]): Active; Activity (MCF7 [5]): Active; Activity (MCF7 [6]): Active; Activity (MDA-MB-231 [7]): Active; Activity (MDA-MB-231 [8]): Active
COC(=O)[C@@H]1Cc2c([nH]c3ccccc23)[C@@H](c2ccc(OC)cc2)N1c1nc(N2CCN(C)CC2)nc(N2CCN(C)CC2)n1 [listing 2 of 2 here] | 1.35 | 8.06 | 4.6 | 2.3 | 2.1 | – | – | – | – | – | – | – | – | – | – | Activity (MDA-MB-231 [9]): 65.11%; Activity (MDA-MB-231 [10]): 21.91%; Activity (MDA-MB-231 [11]): 12.98%; IC50 (MCF7 [12]; mcf7, read-out: IC50): 0.74 µM; IC50 (DU-145; du-145, read-out: IC50): 6.75 µM; IC50 (PA-1; pa-1, read-out: IC50): 1.82 µM; IC50 ([13]; nih3t3, read-out: IC50): 1.96 µM; Activity (MCF7 [14]): 64.4%; Activity (MCF7 [15]): 35.5%; Activity (MCF7 [16]): 0.09%; Activity (MCF7 [17]): 76.68%; Activity (MCF7 [18]): 0.12%; Activity (MCF7 [19]): 23.2%; Activity (MDA-MB-231 [20]): 64.63%; Activity (MDA-MB-231 [21]): 22.74%; Activity (MDA-MB-231 [22]): 12.63%
COC(=O)[C@@H]1Cc2c([nH]c3ccccc23)[C@H](c2ccc(OC)cc2)N1c1nc(N2CCN(C)CC2)nc(N2CCN(C)CC2)n1 (racemic) | 3.32 | 1.46 | 7.13 | 7.37 | 6.3 | 6.06 | 5.35 | 2.72 | 2.33 | – | – | – | – | – | – | –
COC(=O)[C@H]1Cc2c([nH]c3ccccc23)[C@@H](c2ccccc2)N1c1nc(N2CCN(C)CC2)nc(N2CCN(C)CC2)n1 | – | – | 6.45 | – | – | 8.28 | 7.76 | 1.79 | 11.4 | 3.24 | 1.83 | 8.62 | – | – | – | IC50 (MIA PaCa-2; [29]): 5.88 µM
COC(=O)[C@H]1Cc2c([nH]c3ccccc23)[C@H](c2ccc(C)cc2)N1c1nc(N2CCN(C)CC2)nc(N2CCN(C)CC2)n1 | – | – | 3.22 | – | – | 5.89 | 2.14 | 6.91 | 2.16 | 2.65 | 1.86 | 2.34 | – | – | – | IC50 (MIA PaCa-2; [29]): 7 µM
CCCNc1nc(NCCC)nc(N2[C@@H](c3ccc(C)cc3)c3[nH]c4ccccc4c3C[C@@H]2C(=O)OC)n1 (racemic) | – | – | – | – | – | – | – | – | – | – | 0.665 | – | Not Active | Not Active | Not Active | IC50 (MCF7 [12]; mcf7): Not Active; IC50 (SW-620; sw-620): Not Active; IC50 (PA-1; pa-1): Not Active; IC50 (A549; a549): Not Active; IC50 ([13]; nih3t3): Not Active
COC(=O)[C@@H]1Cc2c([nH]c3ccccc23)[C@@H](c2ccc(OC)cc2)N1c1nc(N2CCN(C)CC2)nc(N2CCN(C)CC2)n1 (racemic) | 4.26 | 1.87 | – | 6.35 | 5.67 | – | 10.5 | 2.03 | – | – | – | – | – | Not Active | – | IC50 (MCF7 [12]; mcf7, read-out: IC50): 12.4 µM; IC50 ([13]; nih3t3, read-out: IC50): 4.78 µM
COC(=O)[C@@H]1Cc2c([nH]c3ccccc23)[C@@H](c2ccc(C(C)C)cc2)N1c1nc(N2CCN(C)CC2)nc(N2CCN(C)CC2)n1 | – | – | 2.24 | – | – | 6.73 | – | 2.89 | 2.63 | 5.92 | 3.73 | 1.75 | Not Active | – | Not Active | –
COC(=O)[C@@H]1Cc2c([nH]c3ccccc23)[C@@H](c2ccc(C)cc2)N1c1nc(N2CCN(C)CC2)nc(N2CCN(C)CC2)n1 (racemic) | – | – | – | – | – | – | – | – | – | – | 0.106 | – | Not Active | Not Active | Not Active | IC50 (MCF7 [12]; mcf7): Not Active; IC50 (SW-620; sw-620): Not Active; IC50 (PA-1; pa-1): Not Active; IC50 (A549; a549): Not Active; IC50 ([13]; nih3t3): Not Active
